Source: PubChem BioAssay (several laboratories)
Compounds with a hit are over-represented: about 9.6% of the library has one in this group of screens.
TNAP inh noacc: inhibitors of human TNAP without phosphate acceptor; 0.26% of 200,000 active; AID 1012; inhibition, % at 20 µM; purified TNAP, CDP-star luminescence, 30 min; P05186;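 active = tissue-nonspecific alkaline phosphatase inhibition above about 50% at 20 µM in the single-dose screen, limit read from the data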;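 also: 0% = DMSO negative control and 100% = EDTA positive control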
Target sequence (P05186 whole entry, looked up): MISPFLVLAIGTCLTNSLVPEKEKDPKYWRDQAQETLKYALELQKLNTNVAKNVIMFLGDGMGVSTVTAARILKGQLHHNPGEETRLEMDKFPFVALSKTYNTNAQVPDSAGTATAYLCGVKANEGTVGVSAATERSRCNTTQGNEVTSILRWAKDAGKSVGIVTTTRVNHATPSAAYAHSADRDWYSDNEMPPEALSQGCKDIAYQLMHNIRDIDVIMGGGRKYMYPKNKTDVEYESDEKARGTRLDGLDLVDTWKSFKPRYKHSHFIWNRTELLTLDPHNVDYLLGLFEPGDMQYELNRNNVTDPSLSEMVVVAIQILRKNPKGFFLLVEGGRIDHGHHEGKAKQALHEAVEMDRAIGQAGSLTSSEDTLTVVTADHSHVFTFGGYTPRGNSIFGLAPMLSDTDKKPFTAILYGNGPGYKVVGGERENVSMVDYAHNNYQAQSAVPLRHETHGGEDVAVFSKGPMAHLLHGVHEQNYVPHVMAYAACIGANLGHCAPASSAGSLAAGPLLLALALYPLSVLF
TNAP act hi DEA: activators of human TNAP at high phosphate acceptor concentration. 200,000 tested, under 10 active. activation factor at 20 µM. P05186. purified TNAP, CDP-star luminescence, 1 M DEA, 30 min; hits give high values; 0 = EDTA background, 1 = DMSO-only activity;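 active = activation factor at least 2 at 20 µM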
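Test system – human TNAP · Doses – 20 µM single point · Incubation – 30 min, room temperature · Signal – luminescent substrate turnover signal · Read-out basis – activation factor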
Lmaj promast: Leishmania major promastigote growth inhibition; Leishmania major promastigotes, resazurin fluorescence viability; inhibition, % at 10 µM; 9% of 200,000 active; AID 1063; in the data active = inhibition above about 50%;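 also: promastigotes grown with compound for 44 hours at 28 °C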
bCat KO growth: beta-catenin-lacking colon tumor cell growth suppression. 1.5% of 140,000 active. HCT116 beta-catenin knockout viability, CellTiter-Glo, 60 h; hits give low values. AID 818. viability, % at 10 µM;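 active = viability at or under a set limit, the compound median less 4 SD, cut at about 6% in these data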;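 also: 0% = Hyamine 1622 control at 20 µM and 100% = untreated cell control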
TNAP inh hiacc: inhibitors of human TNAP at high phosphate acceptor concentration. P05186. purified TNAP, CDP-star luminescence, 1 M DEA. inhibition, % at 20 µM. 0.03% of 200,000 active;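 active = over 50% inhibition of tissue-nonspecific alkaline phosphatase at 20 µM in the single-dose screen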;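 also: plate controls were DMSO wells for no effect and EDTA-quenched wells as full inhibition for full effect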
HCT116 PTEN-null: growth suppressors of cells with PTEN tumor suppressor deletion; AID 827; HCT116 PTEN-null viability, CellTiter-Glo, 60 h; hits give low values; viability, % at 10 µM; 1.2% of 140,000 active;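 active = viability at or below a set limit, 4 SD under the median of all tested compounds, cut at about 3.7% in these data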;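 also: PTEN knockout HCT116 line with beta catenin targeted HCT116 as companion control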
* = called active by the depositor; / = no result shown.

SMILES | TNAP inh noacc | TNAP act hi DEA | Lmaj promast | bCat KO growth | TNAP inh hiacc | HCT116 PTEN-null
O=[N+]([O-])c1c(NCCCO)cc(Sc2ccc(Cl)cc2)c2nonc12 | 6 | 0.9 | -4 | 1.5* | 10 | 1.2*
O=c1cc(-c2ccc([N+](=O)[O-])cc2)nc2cc(-c3ccc(F)cc3)[nH]n12 | 28 | 0.9 | -8 | 90 | 7 | 87
CC(=O)c1ccc(NS(=O)(=O)c2ccc(C(C)(C)C)cc2)cc1 | -7 | 1.1 | 41 | / | -8 | /
O=c1[nH]c(CN2CCN(S(=O)(=O)c3ccc(Cl)cc3)CC2)nc2cc(Cl)ccc12 | -7 | 1 | 7 | 82 | -4 | 79
O=C(Nc1nc(-c2ccccc2)cs1)C1COc2ccccc2O1 (stereo unspecified) | -1 | 1.1 | 3 | 81 | -5 | 81
COc1ccc(-c2cc(N)n(S(=O)(=O)c3c(F)c(F)c(F)c(F)c3F)n2)cc1OC | -11 | 1 | 24 | 5.7* | -5 | 2.1*
COc1ccc(/C=N/OCC(=O)NC(c2ccccc2)c2ccccc2)c(OC)c1 | -13 | 1.1 | 100* | 76 | -7 | 69
CCOC(=O)C1(Cc2cccc(OC)c2)CCN(Cc2cnc(SC)nc2)CC1 | -9 | 1.1 | 82* | / | -6 | /
COc1ccc2c(c1)CC/C(=C\c1ccc(OC)c(Cn3cccn3)c1)C2=O | -4 | 1 | 98* | 30 | 1 | 32
COc1cc(/C=N\n2cnnc2)ccc1OCC(=O)Nc1ccc(C)cc1 | -14 | 1 | -1 | 89 | 1 | 76
O=C(NCC(c1cccnc1)N1CCN(c2ccccc2)CC1)c1ccc2c(c1)OCO2 (stereo unspecified) | -18 | 1.1 | 88* | 68 | -5 | 37
Cc1ccc2cc(S(=O)(=O)NCCCN3CCOCC3)ccc2c1 | -5 | 1 | 93* | / | -3 | /
O=C(CNc1cc(S(=O)(=O)N2CCCC2)ccc1OCC(F)(F)F)Nc1cccc(C(F)(F)F)c1 | 10 | 1 | 95* | 48 | -2 | 46
Cc1cccn2c(CNC3CCCc4ccccc43)c(C(=O)N3CCCCC3)nc12 (stereo unspecified) | -6 | 1.1 | 24 | / | -6 | /
COc1ccc(CC2(CO)CCN(Cc3nc(C(C)C)cs3)CC2)cc1 | -7 | 1 | 91* | / | -3 | /
COc1cc(/C=C2/NC(=O)N(Cc3ccccc3F)C2=O)ccc1O | 1 | 0.9 | -9 | / | 8 | /
CN1CCN(NC(=S)Nc2ccc(Oc3ccccc3)cc2)CC1 | -2 | 1 | 6 | / | -2 | /
N#CCn1c(CCl)nc2ccccc2c1=O | -16 | 1 | 84* | / | -3 | /
Cc1ccc(C2=NN(S(=O)(=O)c3ccccc3)C(c3ccccc3O)C2)cc1 (stereo unspecified) | -7 | 1 | 97* | / | -2 | /
Cc1ccccc1CC1(CO)CCCN(Cc2c(C)nn(C)c2Cl)C1 (stereo unspecified) | 1 | 1 | 12 | / | 0 | /
NNC(=O)c1ccc(N2CCc3ccccc32)c([N+](=O)[O-])c1 | 3 | 0.9 | 19 | / | 7 | /
Cc1ccc2c(CN3CCN(CCO)CC3)cc(=O)oc2c1C | -10 | 1 | 55* | 93 | -4 | 105
O=C1Cc2ccccc2Sc2cc(OCCCN3CCCCC3)ccc21 | 3 | 1 | 100* | 12 | -4 | 11
CC1CN(c2ccc([N+](=O)[O-])c(NCCOc3ccccc3)c2)CCN1 (stereo unspecified) | 4 | 0.9 | 100* | / | 9 | /
CC1(C)CC(=O)C2=C(C1)NC(Nc1nc3ccccc3o1)=NC21CCCCC1 | -4 | 1.1 | 59* | 64 | -6 | 66
SMILES | TNAP inh noacc | TNAP act hi DEA | Lmaj promast | bCat KO growth | TNAP inh hiacc | HCT116 PTEN-null
O=c1c2c(nc3c(-c4cccc(Br)c4)c[nH]n13)CCCC2 | -49 | 1 | 100* | 15 | 0 | 8
CC(=O)Nc1ccc(C(=O)N(C)C(C(=O)Nc2ccccc2)c2ccccn2)cc1 (stereo unspecified) | -7 | 1.1 | -3 | 94 | -7 | 100
CCCCNC(=O)c1ccc(N2CCC3(CC2)OCCO3)c([N+](=O)[O-])c1 | 2 | 0.9 | 59* | 95 | 8 | 98
CC(C)c1nnc(NC(=O)CCC(=O)NC2CCCc3ccccc32)s1 (stereo unspecified) | -11 | 1 | 2 | 94 | -3 | 84
Cc1ccc(-c2cc(C(F)F)n3ncc(C(=O)Nc4c(C)nn(Cc5c(Cl)cccc5Cl)c4C)c3n2)cc1 | -3 | 1 | 50 | 21 | -3 | 13
O=C(CSc1nc2ncc(Br)cc2[nH]1)c1cccc([N+](=O)[O-])c1 | 34 | 1 | 54* | 95 | 0 | 86
O=c1c(Cl)c(N2CCN(S(=O)(=O)c3ccc(F)cc3)CC2)cnn1-c1cccc(Cl)c1 | -3 | 1 | 98* | 92 | -3 | 81
